# Screening data as filed in PubChem.
# A selection: hits, their analogues and other compounds. The true share with any hit is near 3.1%.
# SENP8 block-1 – blocks human SENP8 cleavage of Nedd8 substrate; Q96LD8; recombinant SENP8, Nedd8 substrate fluorescence; inhibition, % at 20 µM; actives 0.64% (n = 360,000); AID 602440; in the data active = inhibition mostly above about 40%, no sharp cut-off; inactive = mostly below about 27%
# Target sequence (Q96LD8 whole entry, looked up): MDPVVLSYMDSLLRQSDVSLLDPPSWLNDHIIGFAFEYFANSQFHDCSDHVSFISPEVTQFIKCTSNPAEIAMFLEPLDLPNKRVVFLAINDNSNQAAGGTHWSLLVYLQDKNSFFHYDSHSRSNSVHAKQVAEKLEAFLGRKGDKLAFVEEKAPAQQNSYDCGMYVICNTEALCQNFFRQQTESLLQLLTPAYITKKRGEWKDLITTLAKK
# SENP6 block – SENP6 protease inhibition | actives 1.8% (n = 330,000) | inhibition, % at 10 µM | Q9GZR1 | Recombinant SENP6 catalytic domain, aminoluciferin luminescence;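 active = inhibition above about 50% at the single tested dose, limit read from the data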
# Target sequence (Q9GZR1 628-1112 limits assumed): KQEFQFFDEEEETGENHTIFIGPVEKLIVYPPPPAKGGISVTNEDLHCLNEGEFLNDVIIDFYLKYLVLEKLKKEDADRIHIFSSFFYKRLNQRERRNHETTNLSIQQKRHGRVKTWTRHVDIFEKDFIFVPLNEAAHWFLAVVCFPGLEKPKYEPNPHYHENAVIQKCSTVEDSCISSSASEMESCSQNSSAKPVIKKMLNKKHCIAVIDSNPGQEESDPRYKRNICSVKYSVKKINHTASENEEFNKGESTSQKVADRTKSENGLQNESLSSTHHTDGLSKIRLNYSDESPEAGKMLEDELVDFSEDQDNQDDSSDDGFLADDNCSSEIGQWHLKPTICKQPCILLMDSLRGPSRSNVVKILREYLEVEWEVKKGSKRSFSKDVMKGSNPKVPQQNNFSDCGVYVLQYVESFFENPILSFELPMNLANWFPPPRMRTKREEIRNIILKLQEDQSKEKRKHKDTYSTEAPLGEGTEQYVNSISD
# UBC13 inh – human UBC13 polyubiquitination inhibition | UBC13 polyubiquitin chain formation, TR-FRET | inhibition, % at 20 µM | actives 0.47% (n = 330,000) | AID 485273; in the data active = inhibition above about 45%, passing the limit was not always enough
# Apaf-1 inh – inhibitors of human Apaf-1 apoptosome; inhibition, % at 20 µM; AID 489030; reconstituted apoptosome caspase-3 activity, DEVD-Rh110 fluorescence; actives 0.71% (n = 330,000); O14727; active = inhibition of at least 40% at 20 µM
#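 Assay system – apoptosome proteins · Medium – Hepes buffer, pH 7.5 · Also added – cytochrome c with DEVD-Rh110 · Timing – 30 min compound preincubation, 50 min activation, room temperature · Detection – Rh110 fluorescence, excitation 480 nm, emission 540 nm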
# SENP7 inh – inhibitors of human SENP7 protease | Q9BQF6 | recombinant SENP7, Z-RLRGG-aminoluciferin luminescence, 40 min | inhibition, % at 5 µM | actives 1.5% (n = 330,000);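 active = inhibition above about 50% at the single test dose, limit read from the data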
# SENP8 block-2 – inhibitors of human SENP8 protease; purified SENP8, Z-RLRGG-aminoluciferin cleavage, luminescence; inhibition, % at 10 µM; actives 1.2% (n = 330,000); in the data active = inhibition above about 50%
# SENP8 confirm – human SENP8 inhibition, confirmed | shares compounds with SENP7 inh | Recombinant SENP8, Z-RLRGG-aminoluciferin luminescence, 60 min | actives 40% (n = 6,200) | inhibition, % at 12.5 µM;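 active = mean inhibition across replicates above about 50%, limit read from the data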
# SENP6 conf – confirmation of human SENP6 protease inhibitors. shares compounds with SENP7 inh. recombinant SENP6, Z-RLRGG-aminoluciferin luminescence. inhibition, % at 12.5 µM. actives 58% (n = 6,200). AID 488915
# SENP7 confirm – human SENP7 inhibition, confirmed | shares compounds with SENP7 inh | recombinant SENP7, Z-RLRGG-aminoluciferin luminescence, 40 min | inhibition, % at 12.5 µM | actives 69% (n = 6,200) | AID 488917
# Casp3 SENP sel – caspase-3 inhibition (SENP selectivity assay) | AID 488918 | purified caspase-3, Z-DEVD-aminoluciferin luminescence, 60 min | shares compounds with SENP7 inh | actives 60% (n = 6,200) | inhibition, % at 12.5 µM;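 active = mean inhibition above about 50%, limit read from the data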
# Luc interf – luminescence interference (SENP counter-screen); shares compounds with SENP7 inh; Pre-incubated SENP8/Z-RLRGG-aminoluciferin, luciferase luminescence interference; inhibition, % at 12.5 µM; actives 39% (n = 6,200);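 active = mean inhibition above about 50% when retested at one dose, limit read from the data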
# A number is an active result; i = inactive; nt = no result given.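 The calls were made as follows, unless noted: active = mean inhibition above about 50% in the one-dose retest (limit read from the data); inactive = the rest.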
SMILES,SENP8 block-1,SENP6 block,UBC13 inh,Apaf-1 inh,SENP7 inh,SENP8 block-2,SENP8 confirm,SENP6 conf,SENP7 confirm,Casp3 SENP sel,Luc interf
S=C(Nc1ccccn1)c1ccccn1,i,i,i,i,84,68,53,76,94,86,i
Cc1ccc(S(=O)(=O)N(C)C[C@H]2Oc3ncc(Br)cc3C(=O)N([C@H](C)CO)C[C@@H]2C)cc1,i,nt,nt,nt,nt,nt,nt,nt,nt,nt,nt
CCOC1=C2CN(S(=O)(=O)c3ccc(C)cc3)C(c3cccc(Cl)c3)CC2NC(c2ccccc2)C1 (stereo not drawn),i,nt,nt,nt,nt,nt,nt,nt,nt,nt,nt
CCc1nc(N)c(C#N)c(-c2ccc(O)c(OC)c2)c1C,i,i,i,i,i,i,nt,nt,nt,nt,nt
Cc1ccc(C(=O)O/N=C(\N)Cc2cccs2)c(Cl)c1,i,87,i,i,85,70,84,83,95,86,84
O=C(NCc1ccccc1)c1c(F)c(F)c(F)c(F)c1F,i,i,i,i,i,51.9,i,i,i,i,i
O=C(NCc1cccnc1)c1ccc(-c2cccc(Cl)c2Cl)o1,i,i,i,i,91,i,i,i,i,i,i
COc1ccc(NC(=O)CCCCCN2C(=O)c3cccc([N+](=O)[O-])c3C2=O)c(OC)c1,i,i,i,41,i,i,nt,nt,nt,nt,nt
CC1=CCC[C@@H]2[C@]3(CC/C(=C/CO)CO)CO[C@@]2(C1)[C@@H](O)C[C@H]3C,i,nt,nt,nt,nt,nt,nt,nt,nt,nt,nt
Cc1ccc(C(=O)Nc2cccc(-c3ccc(N4CCOCC4)nn3)c2)cc1[N+](=O)[O-],i,67,i,i,63,50,i,i,i,i,i
Cc1ccc(C(=O)NCCNc2ccc([N+](=O)[O-])cc2C(F)(F)F)cc1,i,i,i,i,i,i,nt,nt,nt,nt,nt
CC1(C(=O)NS(=O)(=O)c2ccc3c(c2)CCO3)CCN1C(=O)Cc1ccc(-c2ccccc2)cc1 (stereo not drawn),i,nt,nt,nt,nt,nt,nt,nt,nt,nt,nt
CC(C)(C)C(=O)Nc1sc(-c2ccccc2)cc1C(=O)O,i,57.9,i,i,i,i,i,i,70.4,i,51.6
COC(=O)C[C@@H]1OC[C@H](Cc2ccccc2)N1S(=O)(=O)c1ccc(C)cc1,i,nt,nt,nt,nt,nt,nt,nt,nt,nt,nt
c1cnc2nc(-c3ccc4c(c3)OCO4)cn2c1,i,i,i,i,i,i,nt,nt,nt,nt,nt
COc1cccc(C(=O)Oc2ccc3ccc(O)cc3c2)c1,nt,68.7,i,i,i,i,i,63.6,80.0,i,i
CCC(C)CN1C(=O)CSCC1(C)C(=O)Nc1ccc2c(c1)OCCO2 (stereo not drawn),i,nt,nt,nt,nt,nt,nt,nt,nt,nt,nt
Cc1cccc(NC(=O)c2cc3c(s2)-c2c(C)cccc2OC3)n1,i,i,i,i,86,i,i,i,i,i,i
O=C(Nc1cccc([N+](=O)[O-])c1)c1ccc([N+](=O)[O-])o1,i,nt,nt,nt,nt,nt,nt,nt,nt,nt,nt
Cc1cccc(NC(=O)c2ccc3c(c2)OCCO3)n1,i,78,i,i,83,59,i,75,92,89,76
O=C(/C=C\Nc1ccc2c(c1)OCO2)c1ccc2c(c1)OCO2,i,i,i,i,86,i,i,i,i,i,i
COc1ccccc1-c1ccc2c(c1)C(C)(Cc1ccc(OC(F)(F)F)cc1)C(=O)N2 (stereo not drawn),i,nt,nt,nt,nt,nt,nt,nt,nt,nt,nt
Cc1cc(/C=C2/C(=O)NN(c3ccccc3)C2=O)c(C)n1-c1ccc(O)cc1,50.4,78.5,i,i,i,55.5,i,65.7,91.1,62.5,i
Cc1ccsc1/C=N/NC(=O)c1sccc1C,i,88.4,i,i,93.0,84.1,i,91.5,100.6,93.8,i
COc1cccc(CN2CCC2(C)C(=O)Nc2cnc3ccccc3c2)c1F (stereo not drawn),i,nt,nt,nt,nt,nt,nt,nt,nt,nt,nt
SMILES,SENP8 block-1,SENP6 block,UBC13 inh,Apaf-1 inh,SENP7 inh,SENP8 block-2,SENP8 confirm,SENP6 conf,SENP7 confirm,Casp3 SENP sel,Luc interf
O=C(Nc1ccc2nc(-c3ccccc3)[nH]c2c1)c1ccco1,i,i,i,i,i,i,nt,nt,nt,nt,nt
COc1ccc(N=Cc2c(O)[nH]c3ccccc23)cc1,i,i,i,i,67.9,65.9,i,83.0,98.8,76.2,i
O=C(Nc1ccc2c(c1)OCCO2)c1ccc(Br)cc1,i,70.9,i,i,61.5,58.8,70.9,69.6,90.4,67.8,i
O=C(NC1CCCCC1)N1CCN(Cc2nc3ccccc3c(=O)[nH]2)CC1,i,60,i,i,i,i,i,i,i,i,i
Cc1occc1C(=O)Nc1cc(C(C)(C)C)on1,i,96.0,i,i,96.7,93.5,93.2,95.0,101.5,96.6,94.9
CCOc1ccc(OCc2cccc(C(=O)O)c2)cc1,i,99,i,i,100,96,i,100,103,99,98
COc1c(Cl)cccc1-c1cn2ccc(C)cc2n1,i,90.2,i,i,94.0,84.0,90.4,91.0,100.3,89.6,i
CCOc1ccc(-c2cc(N3C(=O)Nc4ccccc4N3O)on2)cc1,i,54,i,i,i,i,i,i,79,77,67
Cc1nn2cc(-c3ccc(Cl)cc3)cnc2c1Cl,i,i,i,i,75.9,i,i,i,i,i,i
O=c1c(-c2ccc3c(c2)OCCO3)coc2cc(O)cc(O)c12,i,67,i,i,58,50,76,73,89,58,70
Cc1cccc(COc2ccccc2C(=O)N(C)CC(=O)Nc2cccc(F)c2)c1,i,i,i,i,i,i,nt,nt,nt,nt,nt
CN(C)c1ccc(C(=O)c2ccc(O)cc2O)cc1,i,67.3,i,i,i,i,53.8,51.4,83.2,i,60.5
C[C@@H]1CN([C@H](C)CO)C(=O)CCCn2nncc2CO[C@@H]1CN(C)S(=O)(=O)c1ccc2ccccc2c1,i,nt,nt,nt,nt,nt,nt,nt,nt,nt,nt
Cc1ccc(-n2nnc(-c3cnc4ccccc4c3)n2)cc1,i,i,i,i,79,i,i,i,i,i,i
O=C(c1ccccc1)c1ccc2cc(O)ccc2c1,i,98.9,i,i,96.1,95.7,i,98.9,102.1,92.2,97.3
O=C(N/N=C/c1ccncc1)c1cccs1,i,i,i,i,i,i,nt,nt,nt,nt,nt
COc1cccc(C(C)(O)c2nc(-c3cccc(C#N)c3)cs2)c1 (stereo not drawn),i,nt,nt,nt,nt,nt,nt,nt,nt,nt,nt
O=S(=O)(/N=C(\c1ccc(Cl)cc1)N1CCOCC1)c1ccccc1,i,i,i,i,i,i,nt,nt,nt,nt,nt
O=Nc1c2nc3ccccc3n(O)c-2c2ccccc12,i,50,i,i,i,i,i,i,i,53,i
